According to ChEMBL document CHEMBL1121465 (J Med Chem, 1980):

Biological target: GABA-A receptor; anion channel
Test: Displacement of [3H]gamma-amino butyric acid from Gamma-aminobutyric acid (GABA-A) receptor of rat brain

Row | Structure (SMILES) | Ki
1 | O=C1NC(=O)C(c2ccccc2)(c2ccccc2)N1 [PHENYTOIN] | > 100000 nM
2 | NCc1cc(=O)[nH]o1 [MUSCIMOL] | 4 nM
3 | NC(=O)CCC/N=C(\c1ccc(Cl)cc1)c1cc(F)ccc1O [PROGABIDE] | 14000 nM
4 | CCCC(CCC)C(=O)[O-].[Na+] [VALPROATE SODIUM] | > 100000 nM
5 | O=C([O-])CCC/N=C(\c1ccc(Cl)cc1)c1cc(F)ccc1O.[Na+] | 590 nM

Test system: Mus musculus
Test: Lethal dose which causes death in 50% of the mice within 48 hr of ip administration
Type: functional
Outline: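 Male albino CD1 mice (18–22 g) dosed intraperitoneally, then returned to home cages, 10 per cage. Deaths per dose were counted at 48 h. LD50 was estimated on log-probit paper.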

Row | Structure (SMILES) | LD50
6 | O=C1NC(=O)C(c2ccccc2)(c2ccccc2)N1 [PHENYTOIN] | 250 mg/kg
7 | NCc1cc(=O)[nH]o1 [MUSCIMOL] | 17 mg/kg
8 | NC(=O)CCC/N=C(\c1ccc(Cl)cc1)c1cc(F)ccc1O [PROGABIDE] | 900 mg/kg
9 | CCCC(CCC)C(=O)[O-].[Na+] [VALPROATE SODIUM] | 1000 mg/kg
10 | O=C([O-])CCC/N=C(\c1ccc(Cl)cc1)c1cc(F)ccc1O.[Na+] | 420 mg/kg

Biological target: GABA-A receptor; anion channel
Test: Displacement of [3H]gamma-amino butyric acid from Gamma-aminobutyric acid (GABA-A) receptor of human cerebellar cortex preparation

Row | Structure (SMILES) | Ki
11 | NCc1cc(=O)[nH]o1 [MUSCIMOL] | 11 nM
12 | NC(=O)CCC/N=C(\c1ccc(Cl)cc1)c1cc(F)ccc1O [PROGABIDE] | 40000 nM
13 | CCCC(CCC)C(=O)[O-].[Na+] [VALPROATE SODIUM] | > 100000 nM
14 | O=C([O-])CCC/N=C(\c1ccc(Cl)cc1)c1cc(F)ccc1O.[Na+] | 680 nM

Species on record: Mus musculus
Test: Effective dose which decreases the 50% of the lethality induced by bicuculline in mice
Type: functional
Outline: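 Mice given ip serial doses 30 min before iv bicuculline at 0.9 mg/kg, 10 animals per drug per dose per experiment. ED50, the dose protecting half the mice from lethality, derived by log-probit plot.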

Row | Structure (SMILES) | ED50
15 | O=C1NC(=O)C(c2ccccc2)(c2ccccc2)N1 [PHENYTOIN] | 50 mg/kg
16 | NCc1cc(=O)[nH]o1 [MUSCIMOL] | > 2 mg/kg
17 | NC(=O)CCC/N=C(\c1ccc(Cl)cc1)c1cc(F)ccc1O [PROGABIDE] | 65 mg/kg
18 | CCCC(CCC)C(=O)[O-].[Na+] [VALPROATE SODIUM] | 130 mg/kg
19 | O=C([O-])CCC/N=C(\c1ccc(Cl)cc1)c1cc(F)ccc1O.[Na+] | 70 mg/kg

Species on record: Mus musculus
Test: Effective dose which decreases the 50% of the convulsions induced by bicuculline in mice
Type: functional

Row | Structure (SMILES) | ED50
20 | NCc1cc(=O)[nH]o1 [MUSCIMOL] | 0.25 mg/kg
21 | NC(=O)CCC/N=C(\c1ccc(Cl)cc1)c1cc(F)ccc1O [PROGABIDE] | 20 mg/kg
22 | CCCC(CCC)C(=O)[O-].[Na+] [VALPROATE SODIUM] | 33 mg/kg
23 | O=C([O-])CCC/N=C(\c1ccc(Cl)cc1)c1cc(F)ccc1O.[Na+] | 15 mg/kg
